Data reported in the EternaBench riboswitch data.

Columns and labels:
[1] = test system: MS2 coat protein; test: apparent Kd, MS2 coat protein; higher = weaker binding; RNA-MaP array; tryptophan 2.4 mM where present
Summary of the method: (§1)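 Green signal was scaled to red-channel RNA signal and control-cluster median Fmax, and the apparent Kd was taken as the median of filtered per-cluster binding-curve fits. The binding series used SNAP-549-labelled MS2 coat protein from 0.7 or 1.5 nM, doubling to 3 µM, on designs transcribed by stalled E. coli RNA polymerase on Illumina sequencing-chip clusters. Each series ran without and then with constant ligand in 100 mM Tris-HCl pH 7.5, 80 mM KCl, 4 mM MgCl2, BSA, DTT, yeast tRNA and Tween-20.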

[2] = test system: MS2 coat protein; test: apparent Kd, MS2 coat protein; higher = weaker binding; RNA-MaP array; theophylline 2 mM where present
Summary of the method: as §1

[3] = designed as: OFF switch for tryptophan, no ligand
[4] = ligand present: tryptophan, designed as: OFF switch for tryptophan
[5] = designed as: ON switch for tryptophan, no ligand
[6] = ligand present: tryptophan, designed as: ON switch for tryptophan
[7] = designed as: ON switch for theophylline, no ligand
[8] = ligand present: theophylline, designed as: ON switch for theophylline
[9] = designed as: OFF switch for theophylline, no ligand
[10] = ligand present: theophylline, designed as: OFF switch for theophylline

Sequence: GAUCGAAAUAACGCAUAGGAAAACUAUGCGCGAGGACCGGUACGGCCGCCACUCGUCCUCACAUGAGGAUCACCCAUGUACGAUC
- apparent Kd [1, 3]: 22.4 nM
- apparent Kd [1, 4]: 58.6 nM

Sequence: CGCAACAUGAGGAUCACCCAUGUAAUGACGCGAGGACCGGUACGGCCGCCACUCGCCUGCCAAUGAGCGCAUGCGGCCUGGGUAU
- apparent Kd [1, 3]: 11.6 nM
- apparent Kd [1, 4]: 14.5 nM

Sequence: CACAGUGCGAAUUUGAAUUCGCACGAUCCUCGAGGACCGGUACGGCCGCCACUCGCGCGGGUCGUACAUGAGGAUCACCCAUGUC
- apparent Kd [1, 5]: 166 nM
- apparent Kd [1, 6]: 842 nM

Sequence: ACAUGAGGAUCACCCAUGUAACGGCAUAAUCGAGGACCGGUACGGCCGCCACUCGGAAUCAGUGACAGGCAUAUUUAUUAUAAGA
- apparent Kd [1, 3]: 9.88 nM
- apparent Kd [1, 4]: 10 nM

Sequence: GGGUCAGGCGCGGCCGCCACUGCGGUGAUGUGACAUGAGGAUCACCCAUGUUGUCAUGUGGCACAUAGGACCGGGUGCCUGGCCC
- apparent Kd [1, 3]: 30.1 nM
- apparent Kd [1, 4]: 29.9 nM

Sequence: CACGAAAGAUCGGCCGCCACUAAUCGAUGUGUUCUUUCACAUGAGGAUCACCCAUGUUCUUGCGUUAGGACCGGGAUUGAGCGUG
- apparent Kd [1, 3]: 38.7 nM
- apparent Kd [1, 4]: 31.9 nM

Sequence: AAAGAUCGGAAACGAUCGGCGGCUUGGGCGCGAGGACCGGUACGGCCGCCACUCGGGAAACAUGAGGAUCACCCAUGUUGCUUCU
- apparent Kd [1, 3]: 10.9 nM
- apparent Kd [1, 4]: 12 nM

Sequence: CACAGUGCGAAUUUGAAAUCGCACGAUCCUCGAGGACCGGUACGGCCGCCACUCGCGCGGGUCGUACAUGAGGAUCACCCAUGUC
- apparent Kd [1, 5]: 317 nM
- apparent Kd [1, 6]: 545 nM

Sequence: AUAACAUGAGGAUCACCCAUGUAUUGGUAACGAGGACCGGUACGGCCGCCACUCGUAUUUUGGUGGUAUUAUAUAUAUAUGAUUA
- apparent Kd [1, 5]: 20.8 nM
- apparent Kd [1, 6]: 19.7 nM

Sequence: AAUUAAACAUCGGCCGCCACUUACUCAUGAGGUAACAACAUGAGGAUCACCCAUGUUUGAGGAUCAAGGACCGGGAUGUAAUAAU
- apparent Kd [1, 5]: 31.3 nM
- apparent Kd [1, 6]: 22.6 nM

Sequence: AUCAUAAUAGACUCGUUAGAUUAUAUGGAACGAGGACCGGUACGGCCGCCACUCGUGAUGUACAUGAGGAUCACCCAUGUUAGCA
- apparent Kd [1, 5]: 13.5 nM
- apparent Kd [1, 6]: 13.5 nM

Sequence: GUCUUUGACGAUCUGGGAAAACCAGAUCGACGAGGACCGGUACGGCCGCCACUCGUGUUUUCUUUACAUGAGGAUCACCCAUGUA
- apparent Kd [1, 5]: 13.1 nM
- apparent Kd [1, 6]: 12.7 nM

Sequence: GGGAGGGAGGCGGCCGCCACUGAUUUUCAUAUAUAUAUAACAUGAGGAUCACCCAUGUGGAUAUACAGGACCGGGCCUUUUUUUU
- apparent Kd [1, 5]: 19.8 nM
- apparent Kd [1, 6]: 13.2 nM

Sequence: AUACAUGAGGAUCACCCAUGUGAUGGCCGGCGAGGACCGGUACGGCCGCCACUCGUGAUCCGUCCUGAAAGCAAAGCUUCCAGCA
- apparent Kd [1, 5]: 182 nM
- apparent Kd [1, 6]: 239 nM

Sequence: AAUACCGGAUCGGCCGCCACUGGUUGGCCCUGUGUACAUGAGGAUCACCCAUGUCCAUCCCAAACCAGGACCGGGAUCUUUGUGC
- apparent Kd [1, 5]: 12 nM
- apparent Kd [1, 6]: 10.2 nM

Sequence: ACGACGCAUAGUGAUACCAGUAGAACAUGAGGAUCACCCAUGUCAGAUAUGUUCUAAUACUGCCCUUGGCAGCACUAUGCGUCAG
- apparent Kd [2, 7]: 260 nM
- apparent Kd [2, 8]: 134 nM

Sequence: AAACGUUGCUCAGAUACCAGACAUGAGGAUCACCCAUGUACCAAGGUACCCGAAAGGAAUGUCCCUUGGCAGCUGAGCAACGAAA
- apparent Kd [2, 9]: 9.57 nM
- apparent Kd [2, 10]: 21.6 nM

Sequence: CAGCCUGGUUGGUAAAUCCCUCAUCGUGAUACCAGUCGAGUGAUCGACCCUUGGCAGCACAUGAGGAUCACCCAUGUGCUCGUAU
- apparent Kd [2, 9]: 25.1 nM
- apparent Kd [2, 10]: 23.1 nM

Sequence: AUAACAUGAGGAUCACCCAUGUAGAGUGAUACCAGACUACGUAAUGUCCCUUGGCAGCACAAGUAAAGUUACGAAUAAUGAUAGA
- apparent Kd [2, 7]: 179 nM
- apparent Kd [2, 8]: 50.8 nM

Sequence: AAUAAAUCACAUGAGGAUCACCCAUGUGAUACCAGCCUGGAAACAGGCCCUUGGCAGCACAUGAGGAUCACCCAUGUGCUAAAUA
- apparent Kd [2, 9]: 8.81 nM
- apparent Kd [2, 10]: 8.4 nM

Sequence: ACAUGAGGAUCACCCAUGUCACGGCACGAUACCAGCUGAUCCGGUGGCCCUUGGCAGCGUCACGUUUGGUCCCGCGGAUGACACG
- apparent Kd [2, 7]: 64.3 nM
- apparent Kd [2, 8]: 60.4 nM

Sequence: UGGUACAUGAGGAUCACCCAUGUUCCAGAUACCAGUGUCCCGCUGCACCCUUGGCAGCUGGUGGCACAUGAGGAUCACCCAUGUG
- apparent Kd [2, 9]: 15 nM
- apparent Kd [2, 10]: 17.1 nM

Sequence: AUACCUAGUGAGUCGUGUUUCUUUUCAGAUACCAGACUUUUCGUUGUCCCUUGGCAGCUGUUUUACAUGAGGAUCACCCAUGUUG
- apparent Kd [2, 9]: 15.7 nM
- apparent Kd [2, 10]: 23.6 nM

Sequence: AUCGUACCUAAUGAUACCAGCAAGUGAUCAUAACAUGAGGAUCACCCAUGUAAUCAGUGAUGCCCUUGGCAGCAUAAUCGAUACA
- apparent Kd [2, 7]: 146 nM
- apparent Kd [2, 8]: 88 nM

Sequence: AAACGUUGCUCAGAUACCAGACAUGAGGAUCACCCAUGUACCAAGGUAAAGAAAUAACGUGUCCCUUGGCAGCUGAGCAACGAAA
- apparent Kd [2, 9]: 11 nM
- apparent Kd [2, 10]: 113 nM
